Measured values collected from several papers.
CYP2C19: Cytochrome P450 2C19 (CYP2C19, Homo sapiens, UniProt P33261)
SLC22A11: Solute carrier family 22 member 11 (SLC22A11, Homo sapiens, UniProt Q9NSA0)
ERBB2: Receptor tyrosine-protein kinase erbB-2 (ERBB2, Homo sapiens, UniProt P04626)
60 kDa heat shock protein, mitochondrial: 60 kDa heat shock protein, mitochondrial (Homo sapiens, UniProt P10809)

Cn1cncc1[C@@](N)(c1ccc(Cl)cc1)c1ccc2c(c1)c(-c1cccc(Cl)c1)cc(=O)n2C  Ki (CYP2C19; enzyme activity, inhibitor; human, liver microsomes): 0.75 µM
CC(C)(C)OC(=O)N1CCN(Cc2ccn(Cc3ccc(Cl)cc3)c(=O)c2O)CC1  IC50 (Lysine-specific demethylase 3B (KDM3B, Homo sapiens, UniProt Q7LBC6); enzyme activity, inhibitor, AlphaScreen): 4.79 µM
O=C1c2cccc3c2[C@H](CCC3)CN1[C@@H]1CN2CCC1CC2  Ki (5-hydroxytryptamine receptor 3A (HTR3A, Homo sapiens, UniProt P46098); ligand displacement, radioligand): 0.000246 µM
Cn1c(=O)c2c(ncn2C)n(C)c1=O  IC50 (SLC22A11; transporter uptake, inhibitor, radiometric; oocytes): 575 µM
Cn1nc2c(=O)n(C3CC3)cnc2c1[C@](O)(c1cnc(C(F)(F)F)c(Cl)c1)C(F)(F)F  IC50 (CYP2C19; enzyme activity, inhibitor; human, liver microsomes; pH 7.4): > 20 µM
O=C1CCc2ccccc2O1  Ki (Carbonic anhydrase 2 (CA2, Homo sapiens, UniProt P00918); enzyme activity, inhibitor, stopped-flow): 48.5 µM
COC(=O)Nc1nc2ccc(C(=O)c3ccccc3)cc2[nH]1  IC50 (Tyrosine-protein kinase ABL1 (ABL1, Homo sapiens, UniProt P00519); enzyme activity, inhibitor, mobility shift): 1.78 µM
COc1ccc2[nH]c(C(=O)Nc3nc(CC(=O)O)cs3)cc2c1  IC50 (ERBB2; enzyme activity, inhibitor): 1.77 µM
CNC(=O)c1ccc(Nc2ncc(C(F)(F)F)c(NCc3nccnc3N(C)S(C)(=O)=O)n2)cc1  IC50 (cGMP-dependent 3',5'-cyclic phosphodiesterase (PDE2A, Homo sapiens, UniProt O00408); enzyme activity, inhibitor): 3.8 µM
Cc1nn(C)c2ncc(C(=O)NCC3CC(Br)=NO3)c(Cl)c12 (stereo not drawn)  IC50 (60 kDa heat shock protein, mitochondrial; ATPase activity, inhibitor): > 250 µM
O=C1CC[C@H](N2Cc3cc(N4CCN(CC5CCN(c6ccc([C@@H]7c8ccc(O)cc8CC[C@@H]7c7ccccc7)cc6)CC5)CC4)ccc3C2=O)C(=O)N1  IC50 (Androgen receptor (AR, Homo sapiens, UniProt P10275); ligand displacement, radioligand): 0.1 µM
Nc1ncnc2c1ncn2[C@@H]1O[C@H](CO)[C@@H](O)[C@H]1O  IC50 (SLC22A11; transporter uptake, inhibitor, radiometric; oocytes): > 2000 µM
Cn1ncc2c(Cl)c(C(=O)NCc3ccccc3)cnc21  IC50 (60 kDa heat shock protein, mitochondrial; ATPase activity, inhibitor): > 250 µM
Cn1nc2c(=O)n(C3CC3)ncc2c1[C@](O)(c1cnc(C(F)(F)F)c(Cl)c1)C(F)(F)F  IC50 (CYP2C19; enzyme activity, inhibitor; human, liver microsomes; pH 7.4): > 20 µM
O=C(O)Cc1csc(NC(=O)c2cc3ccccc3[nH]2)n1  IC50 (ERBB2; enzyme activity, inhibitor): 0.618 µM
